Experimental data from ChEMBL document CHEMBL3593191, “Ethyl 2-((4-Chlorophenyl)amino)thiazole-4-carboxylate and Derivatives Are Potent Inducers of Oct3/4” (2015).
Activity calls are given as the source filed them. The rule behind the calls is not given here.

Experiments:
[1] = molecular target: POU domain, class 5, transcription factor 1 (Homo sapiens) (UniProt Q01860); test: Activation of Oct3/4 (unknown origin) expressed in HEK293 cells after 72 hrs by luciferase reporter gene assay relative to control; assay type: cell-based
Method in brief: (§1)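 HEK293 cells stably carrying luciferase under a human Oct3/4 promoter (HEK-Oct3/4), or NCCIT cells lentivirally transduced with an Oct3/4 transcriptional response element reporter (NCCIT-Oct3/4, kept under 400 ng/mL puromycin). Cells seeded at 100,000/well for 24 h, then treated with compound. Lysed for 10 min at 37°C, luciferin/ATP mix added, read after 3 min. Signal given as percent of control cells; at least five independent experiments.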

[2] = molecular target: POU domain, class 5, transcription factor 1 (Homo sapiens) (UniProt Q01860); test: Activation of Oct3/4 (unknown origin) transcriptional activity expressed in human NCCIT cells at 20 uM by luciferase reporter gene assay relative to control; assay type: cell-based; settings: TDE = time-dependent effect; method in brief: as §1
[3] = molecular target: POU domain, class 5, transcription factor 1 (Homo sapiens) (UniProt Q01860); test: Activation of Oct3/4 (unknown origin) expressed in human NCCIT cells at 5 uM after 72 hrs by luciferase reporter gene assay relative to control; assay type: cell-based
[4] = molecular target: POU domain, class 5, transcription factor 1 (Homo sapiens) (UniProt Q01860); test: Activation of Oct3/4 in human fibroblasts assessed as increase of Nanog gene expression after 48 hrs by RT-PCR analysis relative to control
Method in brief: (§2)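 qRT-PCR of pluripotency-related genes in compound-treated HEK293 cells or primary human skin fibroblasts, against an endogenous control gene. Values normalized to DMSO-treated cells as mean ± SD of quadruplicates, representative of two independent experiments.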

[5] = molecular target: POU domain, class 5, transcription factor 1 (Homo sapiens) (UniProt Q01860); test: Activation of Oct3/4 in human fibroblasts assessed as repression of N-cadherin gene expression after 48 hrs by RT-PCR analysis relative to control; method in brief: as §2
[6] = molecular target: POU domain, class 5, transcription factor 1 (Homo sapiens) (UniProt Q01860); test: Activation of Oct3/4 in human fibroblasts assessed as increase of Lin28 gene expression after 48 hrs by RT-PCR analysis relative to control; method in brief: as §2
Fibroblast [7] = test: Increase of Oct3/4 gene expression in human fibroblasts after 48 hrs by RT-PCR analysis relative to control; assay type: functional; method in brief: as §2
[8] = molecular target: POU domain, class 5, transcription factor 1 (Homo sapiens) (UniProt Q01860); test: Activation of Oct3/4 (unknown origin) expressed in human HEK293 cells after 48 hrs by luciferase reporter gene assay relative to control; assay type: cell-based; method in brief: as §1
[9] = molecular target: POU domain, class 5, transcription factor 1 (Homo sapiens) (UniProt Q01860); test: Activation of Oct3/4 (unknown origin) expressed in HEK293 cells assessed as increase of Sox2 gene expression after 72 hrs by RT-PCR analysis; assay type: cell-based; method in brief: as §2
[10] = molecular target: POU domain, class 5, transcription factor 1 (Homo sapiens) (UniProt Q01860); test: Activation of Oct3/4 in human fibroblasts assessed as increase of Rex1 gene expression after 48 hrs by RT-PCR analysis relative to control; method in brief: as §2
[11] = molecular target: POU domain, class 5, transcription factor 1 (Homo sapiens) (UniProt Q01860); test: Activation of Oct3/4 (unknown origin) expressed in HEK293 cells at 40 uM after 72 hrs by luciferase reporter gene assay relative to control; assay type: cell-based; method in brief: as §1
HEK293 [12] = test: Increase of Oct3/4 expression in human HEK293 cells after 72 hrs by immunoblotting; assay type: functional, cell-based
Method in brief: (§3)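 Immunoblot. Compound-treated cells lysed in urea lysis buffer (6 M urea, 0.5% Triton X-100, protease/phosphatase inhibitors). 40 µg total protein run on 10% SDS-PAGE. Probed with Oct3/4, Nanog or Lin28 antibodies, with vinculin or β-actin as loading control. Primary antibody 1:1000 overnight at 4°C, secondary 1:10,000 for 1 h at RT; ECL detection.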

[13] = molecular target: POU domain, class 5, transcription factor 1 (Homo sapiens) (UniProt Q01860); test: Activation of Oct3/4 (unknown origin) expressed in HEK293 cells assessed as […] of Rex1 gene expression after 72 hrs by RT-PCR analysis; assay type: cell-based; method in brief: as §2
[14] = molecular target: POU domain, class 5, transcription factor 1 (Homo sapiens) (UniProt Q01860); test: Activation of Oct3/4 (unknown origin) expressed in human NCCIT cells assessed as accumulation of Nanog after 72 hrs by immunoblotting; assay type: cell-based; method in brief: as §3
[15] = molecular target: POU domain, class 5, transcription factor 1 (Homo sapiens) (UniProt Q01860); test: Activation of Oct3/4 in human fibroblasts assessed as co-expression of Nanog and Klf4 after 5 days by immunocytochemistry analysis
Method in brief: (§4)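 Primary human fibroblasts seeded at 10,000 cells/well on Geltrex. After 24 h, treated for 5 days in DMEM/F12 with 20% knockout serum replacement, 10 ng/mL bFGF and 1 mM β-mercaptoethanol. Fixed in 4% PFA, blocked with 5% goat serum/0.3% Triton. Stained overnight at 4°C for Oct3/4 (1:400), Nanog (1:1000), Sox2 (1:100) or Klf4 (1:100), then Alexa 594/488 secondary for 1 h.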

[16] = molecular target: POU domain, class 5, transcription factor 1 (Homo sapiens) (UniProt Q01860); test: Activation of Oct3/4 (unknown origin) expressed in human HeLa cells assessed as accumulation of Nanog after 72 hrs by immunoblotting; assay type: cell-based; method in brief: as §3
[17] = molecular target: POU domain, class 5, transcription factor 1 (Homo sapiens) (UniProt Q01860); test: Activation of Oct3/4 in human fibroblasts assessed as increase of Lin28 protein expression after 72 hrs by immunoblotting relative to control; method in brief: as §3
Fibroblast [18] = test: Induction of endogenous cellular parameters in human fibroblasts assessed as increase in ALP-FITC signal using propidium iodide staining after 5 days; assay type: functional, cell-based
[19] = molecular target: POU domain, class 5, transcription factor 1 (Homo sapiens) (UniProt Q01860); test: Activation of Oct3/4 (unknown origin) expressed in human NCCIT cells at 20 uM after 2 hrs by luciferase reporter gene assay relative to control; assay type: cell-based
[20] = molecular target: POU domain, class 5, transcription factor 1 (Homo sapiens) (UniProt Q01860); test: Activation of Oct3/4 in human fibroblasts assessed as increase of Nanog protein expression after 72 hrs by immunoblotting relative to control; method in brief: as §3
[21] = molecular target: POU domain, class 5, transcription factor 1 (Homo sapiens) (UniProt Q01860); test: Activation of Oct3/4 (unknown origin) expressed in human HeLa cells after 72 hrs by luciferase reporter gene assay relative to control; assay type: cell-based
HEK293 [22] = test: Increase of Oct3/4 gene expression in human HEK293 cells after 72 hrs by RT-PCR analysis; assay type: functional, cell-based; method in brief: as §2
[23] = molecular target: POU domain, class 5, transcription factor 1 (Homo sapiens) (UniProt Q01860); test: Activation of Oct3/4 in human fibroblasts assessed as co-expression of Oct3/4 and Sox2 after 5 days by immunocytochemistry analysis; method in brief: as §4
[24] = molecular target: POU domain, class 5, transcription factor 1 (Homo sapiens) (UniProt Q01860); test: Activation of Oct3/4 (unknown origin) expressed in HEK293 cells assessed as increase of Lin28 gene expression after 72 hrs by RT-PCR analysis; assay type: cell-based; method in brief: as §2
[25] = molecular target: POU domain, class 5, transcription factor 1 (Homo sapiens) (UniProt Q01860); test: Activation of Oct3/4 (unknown origin) expressed in HEK293 cells assessed as accumulation of Nanog after 72 hrs by immunoblotting; assay type: cell-based; method in brief: as §3
[26] = molecular target: POU domain, class 5, transcription factor 1 (Homo sapiens) (UniProt Q01860); test: Activation of Oct3/4 (unknown origin) expressed in HEK293 cells assessed as increase of Nanog gene expression after 72 hrs by RT-PCR analysis; assay type: cell-based; method in brief: as §2
[27] = molecular target: POU domain, class 5, transcription factor 1 (Homo sapiens) (UniProt Q01860); test: Activation of Oct3/4 (unknown origin) transcriptional activity expressed in human NCCIT cells after 72 hrs by luciferase reporter gene assay relative to control; assay type: cell-based; method in brief: as §1
[28] = molecular target: POU domain, class 5, transcription factor 1 (Homo sapiens) (UniProt Q01860); test: Activation of Oct3/4 (unknown origin) expressed in HEK293 cells at 20 uM after 72 hrs by luciferase reporter gene assay relative to control; assay type: cell-based; method in brief: as §1

POU domain, class 5, transcription factor 1 (Homo sapiens), sequence (Q01860 whole entry, the tested form may be a part): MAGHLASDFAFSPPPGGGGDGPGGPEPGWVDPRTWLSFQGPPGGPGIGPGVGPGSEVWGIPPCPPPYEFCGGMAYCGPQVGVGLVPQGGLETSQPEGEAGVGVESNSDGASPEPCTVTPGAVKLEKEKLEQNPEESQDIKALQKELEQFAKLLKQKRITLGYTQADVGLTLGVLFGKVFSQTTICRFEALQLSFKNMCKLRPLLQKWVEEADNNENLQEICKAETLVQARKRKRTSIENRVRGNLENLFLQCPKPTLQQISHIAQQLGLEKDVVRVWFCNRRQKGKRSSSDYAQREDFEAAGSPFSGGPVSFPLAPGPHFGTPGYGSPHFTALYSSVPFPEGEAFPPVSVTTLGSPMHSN

CCOC(=O)c1csc(Nc2ccc(Nc3nc(C(=O)OCC)cs3)cc2)n1
Activity [1]: inactive

O=C(O)c1csc(Nc2ccc(Cl)cc2)n1
Activity [1]: inactive

CCOC(=O)c1csc(NCc2ccccc2)n1
Activity [1]: inactive

CCOC(=O)c1csc(Nc2cccc(F)c2)n1
Activity [1]: Active

CCOC(=O)c1csc(Nc2ccc(Cl)c(Cl)c2)n1
Activity [1]: Active

CCOC(=O)c1csc(NC(C)=O)n1
Activity [1]: inactive

CCOC(=O)c1csc(Nc2cccc(Cl)c2)n1
Activity [1]: Active

O=C(O)c1csc(Nc2cccc(Cl)c2)n1
Activity [1]: inactive

O=C(O)c1csc(Nc2cc(Cl)ccc2Cl)n1
Activity [1]: inactive

CCOC(=O)c1csc(N)n1
Activity [1]: inactive

C=CCNc1nc(C(=O)OCC)cs1
Activity [1]: inactive

CCOC(=O)c1csc(Nc2ccccc2)n1
Activity [1]: Active

O=C(O)c1csc(Nc2ccc(Cl)cc2Cl)n1
Activity [1]: inactive

CCCCNc1nc(C(=O)OCC)cs1
Activity [1]: inactive

CN(C)CCCNC(=O)c1csc(Nc2ccc(Cl)cc2)n1
Activity [1]: inactive

CCOC(=O)c1csc(Nc2ccc(Cl)cc2Cl)n1
Activity [1]: Active

CCOC(=O)c1csc(Nc2ccc(Cl)cc2)n1
Activity [2]: tde
Activity [3]: Active
fold change (FC) [4]: 2
Activity [5]: Active
fold change (FC) [6]: 20
fold change (FC) (Fibroblast [7]): 15
Activity [8]: inactive
Activity [9]: Active
fold change (FC) [10]: 30
fold change (FC) [11]: 3.5
Activity (HEK293 [12]): Dose-dependent effect
Activity [13]: Active
Activity [14]: Active
Activity [15]: Active
Activity [16]: Dose-dependent effect
Activity [17]: Active
Activity (Fibroblast [18]): Active
Activity [19]: Active
Activity [20]: Active
Activity [21]: Dose-dependent effect
Activity (HEK293 [22]): Active
Activity [23]: Active
Activity [1]: Active
Activity [24]: inactive
Activity [25]: Active
Activity [26]: Active
Activity [27]: Dose-dependent effect
fold change (FC) [27]: 4
fold change (FC) [28]: 2
